NF-kB neuron act: raises NF-kB expression in human neuronal cells; NF-kB reporter expression; stronger effect = higher value; fold change at 12.5 µM; hit rate 1.6% among 190,000; in the data active = fold change above about 3.3
STAT1 inh: STAT1 signaling inhibition; hit rate 0.35% among 200,000; NIH 3T3 STAT1-luciferase reporter, IFN-gamma, luminescence; inhibition, % at 5.5 µM;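 active = inhibition above a set limit, the mean inhibition across all tested compounds plus 3 SD, cut at about 34% in these data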;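 note: 0% = IFN-gamma with DMSO and 100% = IFN-gamma with 300 µM nifuroxazide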
STAT3 blocker: STAT3 signaling inhibition. AID 862. inhibition, % at 5.5 µM. hit rate 0.89% among 190,000. U3A cells, IL-6 STAT3-luciferase reporter, luminescence; host cell line lacks STAT1;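 active = inhibition above the mean inhibition across all screened compounds plus 3 SD, cut at about 44% in these data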;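 note: 0% = DMSO only wells and 100% = 100 µM nifuroxazide control wells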
STAT1 act-1: increases IFN-gamma driven STAT1 reporter signal; NIH 3T3 STAT1-luciferase reporter, luminescence; 100% = IFN-gamma alone, no compound; hit rate 2.6% among 200,000; activation (% of control), % at 5.5 µM;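 active = activation above the screen-wide mean activation plus 3 SD, cut at about 130% in these data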;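 note: raw ratio to IFN-gamma control signal so 100% means no change and 0% no light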
APP 5'UTR act: APP 5'UTR luciferase reporter activation | SH-SY5Y APP 5'UTR luciferase reporter, luminescence; zero percent = DMSO vehicle wells | activation, % at 2 µM | hit rate 1% among 190,000;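 active = activation above a set limit, based on mean plus 3 SD of controls, cut at about 140% in these data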
STAT3 act-1: increases IL-6 driven STAT3 reporter signal; U3A cells, IL-6 STAT3-luciferase reporter, luminescence; 100% = signal with IL-6 EC80 alone; hit rate 0.91% among 190,000; activation (% of control), % at 5.6 µM; AID 871;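 active = activation above the screen-wide mean of compound activation plus 3 SD, cut at about 130% in these data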;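 note: 0% = background luminescence of wells with medium and substrate only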
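Test system: STAT3-luciferase reporter U3A cells; Detection: reporter luminescence signal; Times: 1 h compound pre-exposure, 6 h IL-6 stimulation, 37 °C; Benchmarks: IL-6-only high control; Also added: IL-6 stimulus at 33 ng/mL final.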
STAT3 act-2: STAT3 activation, confirmation assay. shares compounds with STAT3 act-1. U3A STAT3-luciferase reporter, IL-6 potentiation, luminescence; U3A cells lack STAT1; 100 means same as IL-6 alone. AID 1267. hit rate 64% among 1,200. potentiation (% of control), % at 5.7 µM;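 active = percent activation of the STAT3 luciferase reporter above a set limit taken from the earlier primary screen, cut at about 130% in these data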;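 note: 0% = background signal of medium plus substrate and 100% = median of IL-6 with DMSO wells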
NFkB act STAT3ct: counter-screen for STAT3 activators: NF-kappaB activation; shares compounds with STAT3 act-1; human cells, NF-kappaB reporter activation; activation (% of control), % at 5.7 µM; hit rate 11% among 1,200; in the data active = activation above about 120%;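 note: reporter induced by TNF-alpha stimulation; 100% = median of stimulated DMSO wells and 0% = no signal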
STAT1 act-2: STAT1 activation in STAT3 activator counter-screen | shares compounds with STAT3 act-1 | hit rate 13% among 1,200 | activation (% of control), % at 5.7 µM | NIH 3T3 STAT1-luciferase reporter, IFN-gamma, luminescence | AID 1318;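 active = activation above the solvent-only control well mean plus 3 SD, set per screening run, cut at about 120% in these data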;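 note: 100% = IFN-gamma with DMSO median signal so 100% means no change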
The depositor's hits bear a star; . = no result given. A selection: hits, their analogues and other compounds. The true share with any hit is near 4.9%.

SMILES | NF-kB neuron act | STAT1 inh | STAT3 blocker | STAT1 act-1 | APP 5'UTR act | STAT3 act-1 | STAT3 act-2 | NFkB act STAT3ct | STAT1 act-2
O=C(c1cc2ccccc2oc1=O)N(c1ccc(Cl)cc1)C1C=CS(=O)(=O)C1 (stereo not drawn) | 1.84 | 19.9 | 7.8 | 82.3 | -8.4 | 93.4 | . | . | .
COc1ccc(Cl)cc1-c1nc(-c2ccc(Br)o2)no1 | 1.17 | -3.0 | -85.6 | 102.7 | -5.2 | 174.1* | 159.9* | 114.2 | 117.4
CCN1CCCC1CNC(=O)c1cc2c(-c3ccc(Cl)cc3)nn(C)c2s1 (stereo not drawn) | 0.51 | 6.4 | -72.3 | 94.2 | -1.0 | 170.1* | 155.9* | 105.8 | 91.4
COCCn1c(=NC(=O)c2ccc3c(c2)OCCO3)sc2cc(S(N)(=O)=O)ccc21 | 0.81 | 17.8 | 11.8 | 84.0 | -3.6 | 94.8 | . | . | .
COCCNC(=O)c1cc2c(-c3ccc(Cl)cc3)nn(C)c2s1 | 0.74 | -7.1 | -51.8 | 106.5 | 16.5 | 152.3* | 138.8* | 102.8 | 93.9
Cn1/c(=N/N=C/c2ccc(Cl)c([N+](=O)[O-])c2)sc2ccccc21 | 1.36 | 4.1 | -56.8 | 96.2 | 8.9 | 156.4* | 148.4* | 108.2 | 112.7
COc1cc(NC(=O)c2ccc(Cl)cc2)c(OC)cc1Cl | 1.62 | 0.2 | -46.6 | 99.8 | 13.1 | 148.8* | 131.3 | 102.1 | 103.5
CCOC(=O)/C=C(\C)Nc1cc(C)nn1-c1ccccc1 | 1.19 | -0.6 | 7.5 | 101.9 | -13.5 | 97.4 | . | . | .
COC(=O)c1[nH]c(C)c(/C(O)=C2\C(=O)C(=O)N(CCN3CCOCC3)C2c2cccnc2)c1C (stereo not drawn) | 0.95 | -2.8 | -42.1 | 102.6 | 19.8 | 138.2* | 92.0 | 106.7 | 97.0
CC(=O)Nc1ccc(C(=O)OCC(=O)c2cccc([N+](=O)[O-])c2)cc1 | 1.12 | 13.1 | 4.8 | 88.1 | 4.2 | 95.4 | . | . | .
Cc1nc2ccc(Br)cn2c1C(=O)N/N=C\c1ccccc1[N+](=O)[O-] | 1.11 | 7.1 | -49.8 | 92.1 | -3.5 | 147.7* | 132.5 | 97.1 | 101.6
CS(=O)(=O)N1CCc2cc(S(=O)(=O)NCCNS(=O)(=O)c3ccc4c(c3)CCN4S(C)(=O)=O)ccc21 | 0.98 | 3.0 | -2.7 | 98.7 | -8.6 | 106.8 | . | . | .
Cc1ccc(NP(=O)(c2ccc(N(C)C)cc2NC(=O)c2cccs2)N2CCOCC2)cc1 (stereo not drawn) | 1.2 | 1.1 | -53.3 | 99.0 | 12.5 | 138.9* | 135.1* | 100.9 | 101.1
CCOCC(=O)N1CCc2ccccc21 | 1.5 | -0.6 | -59.7 | 100.5 | 10.2 | 150.9* | 139.4* | 102.8 | 96.7
CN(C)c1ccnc(Nc2ccc(O)cc2)c1C#N | 0.95 | 4.1 | 10.6 | 96.3 | 9.6 | 98.0 | . | . | .
CCOc1ccc(-n2c(SCc3ccc([N+](=O)[O-])cc3)nnc2-c2ccccc2)cc1 | 0.69 | -7.5 | -3.8 | 106.7 | 11.7 | 101.0 | . | . | .
CCN(CC)S(=O)(=O)c1cc(NC(=O)C(C)N2CCc3ccccc32)ccc1C (stereo not drawn) | 0.97 | 7.8 | -40.6 | 91.5 | -6.8 | 142.0* | 141.2* | 106.7 | 105.2
O=C(OCC(=O)N1CCc2ccccc21)c1ccccc1 | 2.42 | -26.0 | 6.6 | 123.7 | -13.3 | 99.6 | . | . | .
O=S(=O)(Nc1ccc(N2CCOCC2)cc1)c1ccc(F)cc1F | 1.15 | 1.0 | 8.7 | 99.7 | -1.9 | 93.4 | . | . | .
CCOc1ccccc1C1CC(c2cccs2)=NN1S(C)(=O)=O (stereo not drawn) | 0.95 | 4.5 | -33.8 | 93.9 | -2.8 | 136.7* | 147.3* | 103.4 | 86.6
Cc1c(Cl)c([N+](=O)[O-])nn1CC(=O)Nc1ccc2c(c1)OCO2 | 1.29 | 1.7 | 3.0 | 98.5 | 27.3 | 97.4 | . | . | .
O=C(Nc1ccccc1OC(=O)c1ccc(Cl)cc1)c1ccc(Cl)cc1 | 1.32 | 3.1 | -49.7 | 97.1 | 29.7 | 136.2* | 140.6* | 115.4 | 99.3
